Reference: ChEMBL document CHEMBL1157945, “Bioactive secolignans from Peperomia dindygulensis” (J Nat Prod, 2006)

What was measured:
WI-38 VA13 = experiment: Cytotoxicity against human VA13 cells; type: functional, cell-based
How it was run: (§1)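 Growth inhibition in WI-38 fibroblasts (Eagle's MEM), VA-13 (RITC 80-7) and HepG2 (D-MEM) lines, each medium with 10% FBS and 80 µg/mL kanamycin.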

[1] = Reversal of multidrug resistance in human AD10 cells assessed as increase in calcein accumulation at 0.25 ug/ml relative to verapamil; type: functional
How it was run: (§2)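 Multidrug-resistant ovarian A2780 subline AD10, kept in RPMI-1640 with 10% FBS and 80 µg/mL kanamycin. Intracellular accumulation of the fluorescent efflux probe calcein AM measured with test compounds at 0.25, 2.5 and 25 µg/mL; verapamil as reference. Values given relative to untreated control or to verapamil; means of triplicates.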

A549 [2] = experiment: Antiinflammatory activity in human A549 cells assessed as inhibition of IL1alpha -induced ICAM1 induction incubated for 1 hr prior to IL1alpha challenge measured after 6 hrs; type: functional, cell-based
How it was run: (§3)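 A549 cells grown in RPMI 1640 with 10% FBS and penicillin-streptomycin. Pretreated with serially varied compound concentrations for 1 h, then stimulated with IL-1α or TNF-α for 6 h. Cell-surface ICAM-1 detected with mouse anti-human ICAM-1 antibody plus peroxidase-conjugated goat anti-mouse IgG, read as absorbance. Expression as % of control = (sample+cytokine − no cytokine)/(cytokine − no cytokine) ×100; IC50 derived from this.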

A549 [3] = experiment: Antiinflammatory activity in human A549 cells assessed as inhibition of TNF-alpha-induced ICAM1 induction incubated for 1 hr prior to TNFalpha challenge measured after 6 hrs; type: functional, cell-based; how it was run: as §3
[4] = Reversal of multidrug resistance in human AD10 cells assessed as increase in calcein accumulation at 25 ug/ml relative to control; type: functional; how it was run: as §2
[5] = Reversal of multidrug resistance in human AD10 cells assessed as increase in calcein accumulation at 2.5 ug/ml relative to control; type: functional; how it was run: as §2
[6] = Reversal of multidrug resistance in human AD10 cells assessed as increase in calcein accumulation at 2.5 ug/ml relative to verapamil; type: functional; how it was run: as §2
[7] = Cytotoxicity against human WI38 cells; type: cell-based; details: WI-38; how it was run: as §1
A549 [8] = experiment: Cytotoxicity against human A549 cells after 24 hrs by MTT assay; type: functional, cell-based; details: A549, 24 h
How it was run: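 A549 cells in RPMI 1640 with 10% FBS were exposed to serial dilutions of compound for 24 h. Viability read by MTT absorbance: % = (experimental − background)/(control − background) ×100. IC50 taken from viability data.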

HepG2 = experiment: Cytotoxicity against human HepG2 cells; type: functional, cell-based; how it was run: as §1
[9] = Reversal of multidrug resistance in human AD10 cells assessed as increase in calcein accumulation at 25 ug/ml relative to verapamil; type: functional; how it was run: as §2
[10] = Reversal of multidrug resistance in human AD10 cells assessed as increase in calcein accumulation at 0.25 ug/ml relative to control; type: functional; how it was run: as §2

SMILES: C=C1C(=O)OC[C@H]1C(c1cc(OC)c(O)c(OC)c1)c1cc(OC)c2c(c1)OCO2 (some centres not stated)
- IC50 (WI-38 VA13): 13.5 µM
- Activity [1]: 98%
- IC50 (A549 [2]): 4.23 µM
- IC50 (A549 [3]): 3.16 µM
- Activity [4]: 125%
- Activity [5]: 98%
- Activity [6]: 85%
- IC50 [7]: 20.9 µM
- IC50 (A549 [8]): 84.7 µM
- IC50 (HepG2): 22.3 µM
- Activity [9]: 83%
- Activity [10]: 104%

SMILES: COc1cc(C(c2cc(OC)c3c(c2)OCO3)[C@@H]2CO[C@@H](O)[C@@H]2C)cc2c1OCO2
- IC50 (WI-38 VA13): 138 µM
- Activity [1]: 93%
- Activity [4]: 107%
- Activity [5]: 104%
- Activity [6]: 90%
- IC50 [7]: 142 µM
- IC50 (HepG2): 140 µM
- Activity [9]: 71%
- Activity [10]: 99%

SMILES: COc1cc(C(c2cc(OC)c3c(c2)OCO3)[C@@H]2COC(=O)[C@H]2C)cc(OC)c1O (some centres not stated)
- IC50 (WI-38 VA13): 112 µM
- Activity [1]: 93%
- Activity [4]: 107%
- Activity [5]: 104%
- Activity [6]: 90%
- IC50 [7]: 174 µM
- IC50 (HepG2): 159 µM
- Activity [9]: 71%
- Activity [10]: 99%

SMILES: COc1cc(C(c2cc(OC)c3c(c2)OCO3)[C@@H]2COC(=O)[C@@H]2CO)cc(OC)c1OC (some centres not stated)
- IC50 (WI-38 VA13): > 224 µM
- Activity [1]: 98%
- Activity [4]: 125%
- Activity [5]: 109%
- Activity [6]: 94%
- IC50 [7]: > 224 µM
- IC50 (HepG2): > 224 µM
- Activity [9]: 83%
- Activity [10]: 105%

SMILES: COc1cc(C(c2cc(OC)c(OC)c(OC)c2)[C@@H]2COC(=O)[C@H]2C)cc(O)c1OC (some centres not stated)
- IC50 (WI-38 VA13): > 231 µM
- Activity [1]: 95%
- IC50 (A549 [2]): 119 µM
- IC50 (A549 [3]): 59.9 µM
- Activity [4]: 105%
- Activity [5]: 104%
- Activity [6]: 90%
- IC50 [7]: > 231 µM
- IC50 (A549 [8]): > 316 µM
- IC50 (HepG2): > 231 µM
- Activity [9]: 70%
- Activity [10]: 101%

SMILES: COc1cc(C(c2cc(OC)c(OC)c(OC)c2)[C@@H]2COC(=O)[C@H]2C)cc(OC)c1O (some centres not stated)
- IC50 (WI-38 VA13): 151 µM
- Activity [1]: 90%
- IC50 (A549 [2]): 44.3 µM
- IC50 (A549 [3]): 29 µM
- Activity [4]: 103%
- Activity [5]: 95%
- Activity [6]: 82%
- IC50 [7]: 184 µM
- IC50 (A549 [8]): > 316 µM
- IC50 (HepG2): 163 µM
- Activity [9]: 68%
- Activity [10]: 96%

SMILES: COc1cc(C(c2cc(OC)c3c(c2)OCO3)[C@@H]2COC(=O)[C@@H]2CO)cc2c1OCO2
- IC50 (WI-38 VA13): 113 µM
- Activity [1]: 92%
- Activity [4]: 105%
- Activity [5]: 95%
- Activity [6]: 82%
- IC50 [7]: 12.8 µM
- IC50 (A549 [8]): > 316 µM
- IC50 (HepG2): 97.8 µM
- Activity [9]: 70%
- Activity [10]: 98%

SMILES: COc1ccc(CCN(C)CCCC(C#N)(c2ccc(OC)c(OC)c2)C(C)C)cc1OC (configuration not stated)
- Activity [4]: 150%
- Activity [5]: 116%
- Activity [10]: 106%

SMILES: COc1cc(C(c2cc(OC)c3c(c2)OCO3)[C@@H]2COC(=O)[C@@H]2COC(C)=O)cc(OC)c1O (single isomer, unassigned; (-))
- IC50 (WI-38 VA13): 15.2 µM
- Activity [1]: 101%
- Activity [4]: 104%
- Activity [5]: 104%
- Activity [6]: 89%
- IC50 [7]: 14.8 µM
- IC50 (HepG2): 75.9 µM
- Activity [9]: 69%
- Activity [10]: 108%

SMILES: COc1cccc2c1C(=O)c1c(O)c3c(c(O)c1C2=O)C[C@@](O)(C(=O)CO)C[C@@H]3O[C@H]1C[C@H](N)[C@H](O)[C@H](C)O1 (stereo in doubt) [DOXORUBICIN]
- IC50 (WI-38 VA13): 0.699 µM
- IC50 [7]: 1.21 µM
- IC50 (HepG2): 2.21 µM

SMILES: CC(=O)O[C@H]1C(=O)[C@@]2(C)[C@H]([C@H](OC(=O)c3ccccc3)[C@]3(O)C[C@H](OC(=O)[C@H](O)[C@@H](NC(=O)c4ccccc4)c4ccccc4)C(C)=C1C3(C)C)[C@]1(OC(C)=O)CO[C@@H]1C[C@@H]2O [PACLITAXEL]
- IC50 (WI-38 VA13): 0.0059 µM
- IC50 [7]: 0.0468 µM

SMILES: COc1cc(C(c2cc(OC)c3c(c2)OCO3)[C@@H]2COC(=O)[C@H]2C)cc2c1OCO2 [PEPEROMIN A]
- IC50 (WI-38 VA13): > 239 µM
- Activity [1]: 90%
- Activity [4]: 120%
- Activity [5]: 91%
- Activity [6]: 82%
- IC50 [7]: > 239 µM
- IC50 (A549 [8]): > 316 µM
- IC50 (HepG2): > 239 µM
- Activity [9]: 83%
- Activity [10]: 85%

SMILES: COc1cc([C@@H](c2cc(OC)c3c(c2)OCO3)[C@@H]2COC(=O)[C@H]2C)cc(OC)c1OC [PEPEROMIN B]
- IC50 (WI-38 VA13): 13.9 µM
- Activity [1]: 132%
- Activity [4]: 121%
- Activity [5]: 104%
- Activity [6]: 107%
- IC50 [7]: 9.06 µM
- IC50 (A549 [8]): > 316 µM
- IC50 (HepG2): 119 µM
- Activity [9]: 81%
- Activity [10]: 111%

SMILES: COc1cc(C(c2cc(OC)c(OC)c(OC)c2)[C@@H]2COC(=O)[C@H]2C)cc(OC)c1OC [PEPEROMIN C]
- IC50 (WI-38 VA13): 120 µM
- Activity [1]: 130%
- IC50 (A549 [2]): 246 µM
- IC50 (A549 [3]): 125 µM
- Activity [4]: 138%
- Activity [5]: 115%
- Activity [6]: 118%
- IC50 [7]: 175 µM
- IC50 (A549 [8]): > 316 µM
- IC50 (HepG2): 189 µM
- Activity [9]: 92%
- Activity [10]: 109%

SMILES: C=C1C(=O)OC[C@H]1C(c1cc(OC)c2c(c1)OCO2)c1cc(OC)c2c(c1)OCO2 [PEPEROMIN E]
- IC50 (WI-38 VA13): 1.93 µM
- Activity [1]: 96%
- Activity [4]: 132%
- Activity [5]: 102%
- Activity [6]: 88%
- IC50 [7]: 1.21 µM
- IC50 (A549 [8]): 78.9 µM
- IC50 (HepG2): 12.1 µM
- Activity [9]: 88%
- Activity [10]: 102%
